Screening data: PubChem BioAssay, several laboratories
MrgX1 agonist – human MrgX1 receptor agonism, primary screen | AID 588627 | MrgX1-HEK293 cells, Fluo-4 calcium fluorescence, agonist mode; hits give high values | B-score at 10 µM | 0.44% of 310,000 active;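 active means calcium response B-score plate-corrected fluorescence ratio at least 3 library SD, with starting fluorescence B-score inside 5 SD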
Target sequence (Q96LB2 whole entry, looked up): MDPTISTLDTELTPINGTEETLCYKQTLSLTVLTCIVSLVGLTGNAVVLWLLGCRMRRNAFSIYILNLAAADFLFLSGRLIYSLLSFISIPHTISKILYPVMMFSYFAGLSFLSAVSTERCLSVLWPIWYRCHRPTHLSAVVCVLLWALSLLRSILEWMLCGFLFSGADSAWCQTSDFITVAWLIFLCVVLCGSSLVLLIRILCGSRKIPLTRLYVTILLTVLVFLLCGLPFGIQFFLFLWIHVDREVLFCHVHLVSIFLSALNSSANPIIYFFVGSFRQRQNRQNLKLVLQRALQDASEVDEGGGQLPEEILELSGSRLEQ
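System: HEK293 cells stably expressing human MrgX1 receptor; Dosing: test compound in the initial addition of three; Schedule: overnight plating, then 30 min 37 °C plus 30 min room-temperature dye loading; Detection: kinetic calcium dye fluorescence, Fluo-4 NW; Controls: per-plate positive and negative controls for Z′ factor.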
RGS4 block – inhibitors of human RGS4 | P49798 | HEK293 M3R/RGS4 inducible, Fluo-4 calcium flux; hits give high values; triggered by carbachol at its EC20 | B-score at 10 µM | 0.45% of 310,000 active | AID 463165;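 active means B-score, a plate-corrected calcium signal, over three deviations above library mean, with baseline fluorescence within five deviations of library mean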;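 further: RGS4 expression induced by doxycycline in cells with stable M3 receptor; B-score is computed from the integrated fluorescence ratio over baseline after carbachol; higher B-score means a larger calcium signal and so more RGS4 inhibition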
Target sequence (P49798 whole entry, looked up): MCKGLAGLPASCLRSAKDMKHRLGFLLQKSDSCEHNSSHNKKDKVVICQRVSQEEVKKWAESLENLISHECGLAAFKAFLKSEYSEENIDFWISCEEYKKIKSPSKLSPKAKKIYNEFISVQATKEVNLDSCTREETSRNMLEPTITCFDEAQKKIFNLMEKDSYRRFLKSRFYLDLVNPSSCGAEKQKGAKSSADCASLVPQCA
RGS4 pot – RGS4 potentiation or activation | AID 463111 | 0.92% of 310,000 active | HEK293 M3R/inducible RGS4, carbachol calcium flux Fluo4; hits give low values | B-score at 10 µM;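 active means B-score of the integrated calcium signal more than 4 SD below the library mean, with starting fluorescence not abnormally high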;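 further: negative B-score means reduced calcium response which marks RGS4 activation or potentiation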
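Assay system: HEK293 FlpIn-TREx cells, stable M3R, doxycycline-inducible RGS4 / Probe or stimulus: carbachol, ECmax concentration / Times: overnight RGS4 induction, 30 min dye load 37 °C, 20 min compound RT / Signal: kinetic calcium fluorescence imaging with Fluo4-AM dye, 2 µM / Measure: Agonist-evoked peak-minus-minimum fluorescence over baseline, integrated ratio, B score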
MrgX1 allo act – allosterically activates human MrgX1 receptor signaling; 0.63% of 310,000 active; MrgX1-HEK293, Fluo-4 calcium flux, FDSS; hits give high values; B-score at 10 µM;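 active means plate-corrected calcium response at least 3 library SD above typical, normal starting fluorescence, not activating the receptor alone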;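 further: compound read alongside a low EC10 to EC30 dose of BAM8-22 agonist; peak minus trough fluorescence over baseline measured at the second addition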
MrgX1 antag – blocks BAM8-22 activation of human MrgX1 receptor; MRGX1-HEK293 calcium flux, Fluo-4, BAM8-22 antagonism; hits give low values; B-score at 10 µM; 1.3% of 310,000 active; AID 588676;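 active means calcium-response B-score plate-corrected more than 3 library SD below zero, starting fluorescence within 5 deviations, no agonist response on first addition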;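 further: peak minus trough fluorescence over baseline after final BAM8-22 challenge near maximal dose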
Lipid droplet – modulators of hepatic lipid droplet formation | AML12 mouse hepatocytes, oleate lipid droplets, BODIPY imaging | inhibition, % at 6.5 µM | 0.4% of 240,000 active;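 active means lipid droplet intensity inhibited by at least 50%, with more than 500 cells counted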
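Material – mouse AML12 hepatocyte cell line, fixed after treatment · Compound dosing – one dose, 6.5 µM compound · Times – compound with oleate, overnight · Measured by – Image-based BODIPY and DAPI two-channel analysis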
MrgX1 ant reconf – human MrgX1 receptor antagonism, re-confirmation screen | shares compounds with MrgX1 antag | MrgX1-HEK293, BAM8-22 calcium flux, Fluo-4; hits give low values | remaining BAM8-22 calcium response % of control (hits give low values), % at 10 µM | 19% of 2,300 active;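 active means remaining agonist calcium response no higher than 100% minus 3 SD of agonist-only control wells, with starting fluorescence near control levels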;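 further: agonist BAM8-22 given at a near maximal EC90 to ECmax level; peak minus minimum fluorescence divided by baseline after agonist addition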
HEK293 Ca flux – MrgX1 antagonist counter-screen hit in parental HEK293 cells; shares compounds with MrgX1 antag; fluorescence ratio F(max-min)/F0 at 10 µM; AID 624111; 2% of 4,000 active; Fluo-4 calcium fluorescence, FDSS;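 active means duplicate-averaged calcium fluorescence ratio at least three times the standard deviation of buffer wells, a nonspecific response in parental cells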
HEK293 Ca counter – MrgX1 allosteric activator counter-screen hit in parental HEK293 cells. parental HEK293 calcium flux, Fluo-4 fluorescence ratio; hits give high values. AID 624114. shares compounds with MrgX1 antag. fluorescence ratio F(max-min)/F0 at 10 µM. 0.4% of 4,000 active;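 active means calcium fluorescence ratio, averaged over duplicates, at least 3 SD of the buffer-well ratio, meaning a nonspecific response in receptor-free cells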;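 further: untransfected parental HEK293 lacking MrgX1 used as counterscreen for MrgX1 allosteric activators; fluorescence change taken during the second addition on a kinetic imager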
HEK293 Ca cntr2 – activity in parental HEK293 cells lacking MrgX1 receptor | 8.7% of 4,000 active | AID 624115 | shares compounds with MrgX1 antag | fluorescence ratio F(max-min)/F0 at 10 µM | Fluo-4 calcium fluorescence (FDSS); hits give high values;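 active means calcium fluorescence ratio at least three times the spread of buffer wells, meaning a non-specific response in parental cells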
A number is an active result; - = inactive; . = no result given. Only some compounds are listed: those with a hit (about 3.8% of all), similar ones and a draw of the others.

SMILES | MrgX1 agonist | RGS4 block | RGS4 pot | MrgX1 allo act | MrgX1 antag | Lipid droplet | MrgX1 ant reconf | HEK293 Ca flux | HEK293 Ca counter | HEK293 Ca cntr2
COc1ccc(C(=O)NCc2nnc(SC)n2Cc2ccccc2)cc1 | - | - | - | - | - | - | . | . | . | .
CCc1nc2ccccc2n1CCC(C)C | - | - | - | - | -6.32 | . | - | - | - | -
Cc1ccc(C(=O)NCc2ccco2)cc1 | - | - | - | - | -5.3 | - | - | - | - | -
CCN1CCN(c2ncnc3c2nnn3Cc2ccccc2)CC1 | - | - | - | - | -4.6 | . | - | - | - | -
CCn1c(SCC(=O)Nc2cc(C)on2)nc2c1c(=O)n(C)c(=O)n2C | - | - | - | - | -7 | - | - | - | - | -
Cc1ccc(C(=O)NC2CC3CCC(C2)N3Cc2ccco2)cc1 (stereo not drawn) | - | - | - | - | -7.8 | - | - | - | - | -
CCOCCn1c(CCCO)nc2ccccc21 | - | - | - | - | -11 | . | - | - | - | -
COc1cccc(CNC(=O)CCC2CCCN(C3CCOCC3)C2)c1 (stereo not drawn) | - | - | - | - | - | - | . | . | . | .
COC(=O)c1cc2c(ccn2-c2ccc(F)cc2)n1Cc1ccc(C#N)cc1 | - | - | - | - | -4.7 | - | - | - | - | -
CCc1ccc(CNC(=O)CCCn2c(=O)c3cccn3c3cccnc32)cc1 | - | - | - | - | - | - | . | . | . | .
COc1ccc(CN2CCC(CO)(Cc3cccc(C(F)(F)F)c3)CC2)cc1Cn1cccn1 | - | - | - | - | - | - | . | . | . | .
CC(C)CCn1cnc2c([nH]c3cccc(Cl)c32)c1=O | - | - | - | - | -5.8 | . | - | - | - | -
CCOC(=O)N1CCN(c2nc3ccc(C)cc3n3cnnc23)CC1 | . | - | - | . | . | - | . | . | . | .
COc1cc(/C=N/NC(=O)CSc2nc3ccccc3n2C)cc(OC)c1OC | - | - | - | - | - | - | . | . | . | .
CN1CCN(c2oc(-c3ccccc3)nc2S(=O)(=O)c2ccc(Br)cc2)CC1 | - | - | - | - | - | - | . | . | . | .
CC1COC(Cn2c3ccccc3c3ccccc32)O1 (stereo not drawn) | - | - | - | - | - | - | . | . | . | .
CCn1c(SCC(=O)N(C(C)C)C(C)C)nnc1-c1cc2ccccc2cc1O | - | - | - | - | -6.2 | - | - | - | - | -
CCc1cc(=O)oc2cc(OC(C)=O)cc(OC(C)=O)c12 | - | - | - | - | -8.3 | - | - | - | - | -
CC(C)c1ccccc1NC(=O)C1CC(=O)N(C2CCCC2)C1 (stereo not drawn) | - | - | - | - | -5.12 | - | - | - | - | -
S=c1nc(-c2ccccc2Br)[nH][nH]1 | - | - | - | - | -6.1 | - | - | - | - | -
COc1cccc(NC(=O)NCc2ccccn2)c1 | - | - | - | - | - | - | . | . | . | .
CCCCOC(=O)c1ccc(NC(=O)COC(=O)CSc2nc(C)cc(C)n2)cc1 | - | - | - | - | - | - | . | . | . | .
O=C(COc1ccccc1)N1CCN=C1SCc1cccnc1 | - | - | - | - | - | . | . | . | . | .
Cc1ccc(S(=O)(=O)NC(C)(C)CSc2ncccn2)cc1 | - | - | - | - | -9.9 | - | - | - | - | -
Cn1c(O)c(N=NC(=O)Cn2ccc(C(F)(F)F)n2)c2ccccc21 | - | - | - | - | -6.3 | - | - | - | - | -
SMILES | MrgX1 agonist | RGS4 block | RGS4 pot | MrgX1 allo act | MrgX1 antag | Lipid droplet | MrgX1 ant reconf | HEK293 Ca flux | HEK293 Ca counter | HEK293 Ca cntr2
CC1Cc2ccccc2N1Cc1cccc([N+](=O)[O-])c1 (stereo not drawn) | - | - | - | - | - | - | . | . | . | .
CCOc1cc(/C=C2\C(=O)N(c3ccc(C(N)=O)cc3)N=C2C)ccc1OC(=O)c1cccs1 | - | - | - | - | - | . | . | . | . | .
O=C(CSc1nnc(NC(=O)C2CC(=O)N(c3ccc(F)cc3)C2)s1)NC1CCCC1 (stereo not drawn) | - | - | - | - | -4.88 | - | - | - | - | -
Cc1ncc(CN2CCN(C3CCCC3)C(CCO)C2)s1 (stereo not drawn) | - | - | - | - | - | - | . | . | . | .
Cc1cccc(NC(=O)C(=O)NCC2CCCN2S(=O)(=O)c2cccs2)c1C (stereo not drawn) | - | - | - | - | -5.5 | . | - | - | - | -
CCCCN(CCCC)CC(O)COc1ccccc1Br (stereo not drawn) | - | - | - | - | - | - | . | . | . | .
COc1cc(C(=O)Nc2sc3c(c2C(=O)NCc2ccco2)CCCC3)cc(OC)c1OC | - | - | - | - | - | - | . | . | . | .
C=CCOC(=O)C1=C(C)N(C)C(=O)NC1c1cc2c(cc1Br)OCO2 (stereo not drawn) | - | - | - | - | -4.65 | . | 85.4% | - | - | -
COc1ccc(C)cc1N(CC(=O)N1CCc2ccccc2C1)S(C)(=O)=O | - | - | - | - | - | - | . | . | . | .
CCn1nc(C)cc1C(=O)NC1CCCc2c1cnn2-c1cc(F)cc(F)c1 (stereo not drawn) | - | - | - | - | - | - | . | . | . | .
CS(=O)(=O)c1ncc(Cl)c(C(=O)Nc2ccc(OC(F)F)cc2)n1 | - | - | - | - | -4.93 | - | - | - | - | -
C=CCc1cccc(CNc2cnc3ccccc3c2)c1O | - | - | - | - | -6.62 | - | 81.9% | - | - | -
CC1CCCCN1C(=O)CSc1nnc(-c2ccco2)n1CC1CCCO1 (stereo not drawn) | - | - | - | - | -7 | . | - | - | - | -
CN(C)CCCNS(=O)(=O)c1ccc(N2CCC(c3ccc(Cl)cc3)=N2)cc1 | - | - | - | - | -13.5 | - | 59.8% | - | - | -
O=C(CSc1cn(CCNC(=O)c2ccccc2)c2ccccc12)NCc1ccco1 | - | - | - | - | - | . | . | . | . | .
O=C(NC1CCN(C(=O)N2CCOCC2)CC1)c1ccccc1 | - | - | - | - | - | . | . | . | . | .
CCOC(=O)[C@@H]1[C@H]2COc3cc(OC)ccc3[C@@H]2N2C(=O)N(c3ccc(C)cc3)C(=O)[C@@]12C | - | - | - | - | - | . | . | . | . | .
Cc1ccc(-n2ncc3c(N4CCC(C(N)=O)CC4)ncnc32)c(C)c1 | - | - | - | - | -10 | - | - | - | - | -
CC(=O)c1cc(C#N)c(N2CCOCC2)nc1C | - | - | - | - | -4.6 | - | - | - | - | -
CCOC(=O)CNC(=O)CSc1ncnc2c1cnn2-c1ccccc1 | - | - | - | - | -6.1 | - | - | - | - | -
